From PubChem BioAssay
Most compounds without a hit are left out; they make up all but 3.7% or so of the library.
Kir21 inh: blocks the mouse Kir2.1 inward-rectifier potassium channel. P35561. HEK293-Kir2.1, FluxOR thallium flux fluorescence; active compounds read low. B-score at 10 µM. 310,000 compounds, 0.85% hits. AID 1672;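 active = fluorescence ratio B-score at or below minus 3 SD of library scores, with starting-brightness B-score within 2 SD, cut at about -4.2 in these data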;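 also: channel flux triggered by added potassium and thallium sulfate stimulus; B-score of peak minus minimum fluorescence over baseline after thallium stimulus; more negative B-score means stronger Kir2.1 block with less thallium influx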
KCNQ1 inh: human KCNQ1 channel inhibition | P51787 | CHO-K1 KCNQ1, FluxOR thallium flux fluorescence; active compounds read high | B-score at 10 µM | 310,000 compounds, 1.3% hits | AID 2642;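 active = compounds whose thallium flux B-score, printed positive for inhibition, exceeds three library SD while starting fluorescence stays within three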;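 also: channel opened by potassium depolarization with thallium stimulus after 20 min compound exposure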
hERG rescue: compounds protecting human hERG from proarrhythmic drug block; AID 1511; 310,000 compounds, 0.51% hits; activation (rescue from dofetilide block), less the hit threshold, % at 10 µM; CHO-hERG, FluxOR thallium flux, dofetilide IC70 present;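 active = activation above the mean of controls blocked by dofetilide plus 5 SD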;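 also: thallium influx through hERG after potassium depolarization seen as dye fluorescence rise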
KCNK3 inh: human KCNK3 channel inhibition, primary screen; B-score at 10 µM; CHO-KCNK3 thallium flux, FluxOR fluorescence; active compounds read low; 340,000 compounds, 0.84% hits; O14649; AID 602410;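 active = B-score under library mean minus 4 SD, starting fluorescence ratio at most library mean plus 5 SD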;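 also: more negative B-score means stronger inhibition of thallium flux through KCNK3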
KCNK9 block: human KCNK9 channel inhibition. AID 488922. B-score at 10 µM. HEK293 KCNK9, FluxOR thallium flux fluorescence; active compounds read low. 310,000 compounds, 1.2% hits;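 active = ratio B-score over 3 SD below the library mean, with starting fluorescence within 5 SD of its mean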;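 also: negative B-score means less thallium flux so channel inhibition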
Target sequence (Q9NPC2 whole entry, looked up): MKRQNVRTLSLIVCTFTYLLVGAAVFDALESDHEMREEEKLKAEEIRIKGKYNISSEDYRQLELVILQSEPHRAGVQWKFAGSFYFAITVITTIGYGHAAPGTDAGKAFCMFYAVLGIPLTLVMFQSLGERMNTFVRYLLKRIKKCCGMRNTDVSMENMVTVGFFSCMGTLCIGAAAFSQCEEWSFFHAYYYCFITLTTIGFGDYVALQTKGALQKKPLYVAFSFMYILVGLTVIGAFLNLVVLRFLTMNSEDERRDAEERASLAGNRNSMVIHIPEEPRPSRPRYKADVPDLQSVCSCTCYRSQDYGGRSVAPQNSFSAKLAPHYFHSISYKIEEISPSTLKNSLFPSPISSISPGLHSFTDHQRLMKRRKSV
KCNQ1 pot: potentiators or activators of human KCNQ1 potassium channel. P51787. CHO-K1 KCNQ1, thallium flux FluxOR fluorescence; active compounds read high. B-score at 10 µM. 310,000 compounds, 0.35% hits;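 active = fluorescence ratio B-score, a plate-corrected score, at least three library SD, with initial intensity B-score within 5 SD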
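assay system = CHO-K1 cells stably expressing KCNQ1 | medium = assay buffer, equal DMSO in all wells | timing = 37 °C overnight plating, 90-min dark dye load, 20-min compound pretreatment | measured by = kinetic FluxOR thallium fluorescence, 10-s 1-Hz baseline, 110-s post-stimulus read | measure = fluorescence change relative to baseline, converted to B score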
KCNQ1 inh valid: reconfirmed blocker of the human KCNQ1 potassium channel; KCNQ1 cell line, FluxOR thallium flux fluorescence; shares compounds with KCNQ1 inh; inhibition, % at 10 µM; AID 588353; 1,600 compounds, 93% hits;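 active = primary screen active, with duplicate mean exceeding buffer control mean plus 3 SD of buffer wells, cut at about 28% in these data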;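 also: 0% = buffer control ratio and 100% = XE991 inhibitor control ratio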
CHO KCNQ1 ctr: KCNQ1 inhibitor counter-screen hit in parental CHO cells; shares compounds with KCNQ1 inh; parental CHO-K1, FluxOR thallium flux fluorescence ratio; active compounds read low; zero means no signal rise above baseline; fluorescence ratio (Tl flux) at 10 µM; 1,600 compounds, 21% hits; AID 588366;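 active = mean of duplicate thallium-flux fluorescence ratios in parental host cells more than 5 SD below the buffer control mean, cut at about 0.38 in these data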;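 also: ratio is peak minus minimum fluorescence divided by baseline fluorescence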
KCNQ1 ephys val: human KCNQ1 inhibition validated by electrophysiology; calls only at 10 µM; shares compounds with KCNQ1 inh; AID 624120; 490 compounds, 20% hits; KCNQ1-CHO cells, automated patch clamp current;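 active = KCNQ1 current drop exceeding 3 SD of negative control wells, seen in both duplicate runs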;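 also: steady state current during a 2 s step from -80 to +40 mV; negative values mean current inhibition and positive values mean potentiation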
KCNQ2 spec: KCNQ1 inhibitor that also blocks rat KCNQ2 channel | shares compounds with KCNQ1 inh | KCNQ2 cells, FluxOR thallium flux fluorescence | inhibition, % at 10 µM | 1,600 compounds, 71% hits | AID 651746;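 active = mean percent inhibition of the KCNQ2 thallium signal more than 5 SD above the buffer-only control wells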;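 also: KCNQ2 expressed in CHO cells; 0% = buffer control wells and 100% = XE-991 inhibitor control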
KCNQ1-KCNE1 inh: human KCNQ1/KCNE1 inhibition in KCNQ1 specificity screen. 1,600 compounds, 77% hits. shares compounds with KCNQ1 inh. inhibition, % at 10 µM. KCNQ1/KCNE1 cells, FluxOR thallium flux fluorescence. AID 652147;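 active = mean percent inhibition of duplicate wells above the buffer-only control mean plus 3 SD of those controls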;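 also: 0% = buffer only wells and 100% = XE-991 inhibitor control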
KCNK9 inh conf: confirmation of human KCNK9 potassium channel inhibitors; shares compounds with KCNK9 block; AID 492992; HEK293 KCNK9 cells, FluxOR thallium flux fluorescence; inhibition, % at 10 µM; 4,900 compounds, 43% hits;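 active = thallium signal inhibited by more than 5 SD of the compound-free buffer control wells, on both duplicate plates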;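 also: 0% = assay buffer control wells without compound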
Kir21 sel: tests whether KCNK9 modulators also affect mouse Kir2.1 | shares compounds with KCNK9 block | inhibition, % at 10 µM | Kir2.1 cells, FluxOR thallium flux fluorescence | 4,900 compounds, 4% hits;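 active = thallium signal drop more than 5 SD beyond the mean of the no-compound control wells, seen in both duplicate plates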;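 also: signal is fluorescence rise after thallium addition divided by baseline fluorescence; plate controls were assay buffer only for no effect and full block by chlorpromazine control for full effect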
HEK293 Tl ctr: second counter-screen for KCNK9 modulators: effect in non-induced cells; shares compounds with KCNK9 block; 4,900 compounds, 40% hits; non-induced KCNK9-HEK293, FluxOR thallium flux; AID 492997; inhibition, % at 10 µM;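 active = thallium signal drop beyond 5 SD of the untreated control mean, on both duplicate plates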;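 also: plate controls were buffer only IC0 wells for no effect and SID17386958 at its maximal inhibitory level for full effect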
KCNK3 confirm: confirmation of human KCNK3 two-pore domain potassium channel inhibitors. shares compounds with KCNK3 inh. CHO-KCNK3 thallium flux, FluxOR fluorescence; 0% buffer, 100% carvedilol maximal block. ratio percent of control, % at 10 µM. 2,400 compounds, 99% hits. AID 651638;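 active = ratio percent of control, averaged over triplicates, above buffer control mean plus 5 SD, cut at about 64% in these data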;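 also: ratio is the fluorescence rise from min to max over baseline after thallium stimulus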
KCNK3 noninduced: counter-screen for KCNK3 inhibitors: effect in non-induced cells | thallium flux ratio (lower = more inhibition) at 10 µM | non-induced KCNK3 parental cells, FluxOR thallium flux; active compounds read low | shares compounds with KCNK3 inh | 2,400 compounds, 40% hits;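 active = thallium flux ratio, averaged over three wells, more than 5 SD below the buffer control mean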;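 also: host cells are CHO cells without KCNK3 induction; ratio is peak minus trough fluorescence over baseline then normalized to buffer controls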
* = called active by the depositor; i = inactive; / = no result shown; + = active, no number.

SMILES	Kir21 inh	KCNQ1 inh	hERG rescue	KCNK3 inh	KCNK9 block	KCNQ1 pot	KCNQ1 inh valid	CHO KCNQ1 ctr	KCNQ1 ephys val	KCNQ2 spec	KCNQ1-KCNE1 inh	KCNK9 inh conf	Kir21 sel	HEK293 Tl ctr	KCNK3 confirm	KCNK3 noninduced
Oc1ccccc1N1CCN(c2ncnc3scc(-c4ccc(F)cc4)c23)CC1	1.3	9*	-10	-9.6*	i	i	121*	0.37*	/	63%*	151%*	/	/	/	115*	0.12*
O=c1c(CN2CCN(c3cccc(Cl)c3)CC2)coc2c(Cl)cc(Cl)cc12	-0.96	i	-11	i	i	i	/	/	/	/	/	i	i	i	/	/
O=C(c1cnc(N2CCN(c3ccccn3)CC2)c2ccccc12)N1CCN(c2cccc(Cl)c2)CC1	-0.04	10*	-3	-9.3*	i	i	102*	0.38*	/	119%*	130%*	/	/	/	97*	i
CN(CCCC1CCCC1)C(=O)c1cc(COc2ccc(F)c(F)c2)on1	1.4	i	-8	-9.2*	-8.8*	i	/	/	/	/	/	i	i	38%*	122*	i
CC(C)(C)n1nnnc1C(c1ccc(Cl)cc1)N1CCCc2ccccc21 (stereo unspecified)	0.47	6*	-11	i	-11*	i	82*	0.43	/	88%*	85%*	56%*	i	42%*	131*	0.13*
O=C(C(Cc1ccccc1)n1cccc1)N1CCN(Cc2ccccc2)CC1 (stereo unspecified)	1.6	i	-22	i	i	i	/	/	/	/	/	/	/	/	/	/
CCOc1ccccc1NC(=O)C(NCC1CCCCC1)c1ccccc1 (stereo unspecified)	2.9	10*	-29	i	-8.9*	i	131*	0.38	i	125%*	156%*	46%*	i	40%*	/	/
CCOc1ccc(C(=O)Nc2cccc(-c3nc4cccnc4o3)c2)cc1Cl	-0.4	9*	-18	-10*	-16*	i	135*	0.47	i	110%*	190%*	46%*	i	i	125*	i
CC(C)OCCCNc1nc(-c2ccccc2)nc2ccccc12	1.6	7*	-24	-10*	i	i	88*	0.48	i	117%*	152%*	/	/	/	123*	i
Cc1nc2ccccc2c2c1CC(C(C)(Cl)Br)O2 (stereo unspecified)	-0.94	6*	-26	-9.6*	i	i	106*	0.48	+	80%*	i	/	/	/	127*	i
CCOc1ccc(C(=O)Nc2nnn(CC)n2)cc1	-1.8	i	-14	i	i	i	/	/	/	/	/	/	/	/	/	/
